Most compounds without a hit are left out; they make up all but 1.9% or so of the library.
DAGLB inhibitor = diacylglycerol lipase beta (human) inhibition; Q8NCG7; 0.059% of 340,000 active; HEK293T DAGLB membrane lysate, EnzChek fluorogenic substrate; inhibition, % at 5.17 µM; in the data active = inhibition above about 34%;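 also: 0% = enzyme with vehicle and 100% = wells lacking enzyme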
Tb MetRS inh = blocks T. brucei methionyl-tRNA synthetase activity | purified T. brucei MetRS, ATP depletion, Kinase-Glo luminescence | inhibition, % at 11.9 µM | 0.4% of 360,000 active;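 active = inhibition above a per-plate cutoff of the control wells' mean inhibition plus 3 SD, cut at about 5.5% in these data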;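 also: 0% = DMSO wells median and 100% = median of wells with control inhibitor compound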
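Material – parasite MetRS enzyme · Medium – HEPES-MgCl2-KCl buffer plus DTT, spermine, BSA, pyrophosphatase · Reagent – ATP, methionine and E. coli bulk tRNA substrates · Times – 15 min enzyme-compound preincubation, 2 h reaction, 10 min detection, 25 °C · Measured by – luminescence of leftover ATP · Evaluation – percent inhibition relative to median high and low control wells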
PLC-gamma1 inh = PLC-gamma1 (human) inhibition, primary screen. P19174. 0.84% of 370,000 active. AID 720700. purified PLC-gamma1, fluorogenic substrate, fluorescence. inhibition, % at 12.2 µM; in the data active = inhibition above about 9.5%
PLCb3 inh = inhibitors of human phospholipase C beta3 | 0.18% of 370,000 active | Purified PLC-beta3, fluorogenic substrate, fluorescence | Q01970 | inhibition, % at 12.2 µM; in the data active = inhibition above about 11%;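 also: 0% = median of compound wells on plate and 100% = full blocker control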
Target sequence (Q01970 whole entry, looked up): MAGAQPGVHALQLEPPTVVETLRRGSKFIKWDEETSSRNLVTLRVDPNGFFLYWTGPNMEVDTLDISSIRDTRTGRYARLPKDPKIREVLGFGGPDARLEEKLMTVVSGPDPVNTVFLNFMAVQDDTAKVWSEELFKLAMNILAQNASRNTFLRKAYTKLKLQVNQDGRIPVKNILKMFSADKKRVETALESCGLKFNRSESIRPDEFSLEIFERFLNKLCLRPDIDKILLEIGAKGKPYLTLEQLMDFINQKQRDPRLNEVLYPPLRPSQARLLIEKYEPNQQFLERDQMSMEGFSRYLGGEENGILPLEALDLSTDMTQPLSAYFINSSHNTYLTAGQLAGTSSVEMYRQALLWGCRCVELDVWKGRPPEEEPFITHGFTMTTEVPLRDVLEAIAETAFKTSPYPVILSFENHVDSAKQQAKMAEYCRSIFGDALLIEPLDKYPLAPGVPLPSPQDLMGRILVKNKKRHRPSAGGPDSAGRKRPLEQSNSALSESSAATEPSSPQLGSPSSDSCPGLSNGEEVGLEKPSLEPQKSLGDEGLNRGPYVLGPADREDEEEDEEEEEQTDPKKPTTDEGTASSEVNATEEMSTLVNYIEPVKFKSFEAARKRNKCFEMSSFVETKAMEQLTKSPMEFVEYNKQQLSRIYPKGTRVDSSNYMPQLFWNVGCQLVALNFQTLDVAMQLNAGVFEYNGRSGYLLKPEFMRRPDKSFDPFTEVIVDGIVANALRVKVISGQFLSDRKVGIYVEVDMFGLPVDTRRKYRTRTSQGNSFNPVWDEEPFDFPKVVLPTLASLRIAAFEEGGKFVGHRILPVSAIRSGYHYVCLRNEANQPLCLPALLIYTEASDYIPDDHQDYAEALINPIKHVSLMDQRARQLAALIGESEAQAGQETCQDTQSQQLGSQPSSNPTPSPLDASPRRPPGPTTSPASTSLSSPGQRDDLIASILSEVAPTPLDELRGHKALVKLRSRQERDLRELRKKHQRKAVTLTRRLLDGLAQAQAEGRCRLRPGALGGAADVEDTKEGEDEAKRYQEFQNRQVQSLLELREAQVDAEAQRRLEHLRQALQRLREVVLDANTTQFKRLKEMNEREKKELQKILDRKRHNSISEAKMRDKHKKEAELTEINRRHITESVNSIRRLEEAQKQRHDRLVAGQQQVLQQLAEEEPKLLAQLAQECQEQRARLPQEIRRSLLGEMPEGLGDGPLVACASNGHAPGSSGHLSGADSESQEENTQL
sPLA2-III inh = Blocks human group III sPLA2 activity | inhibition, % at 12.2 µM | QFRET BODIPY PC-A2 liposome hydrolysis, fluorescence | 0.56% of 370,000 active | Q9NZ20;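 active = inhibition above mean plus 3 SD of compounds lying within the high and low control bounds, cut at about 19% in these data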;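 also: 0% = median of test compound wells and 100% = no enzyme DMSO wells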
hGIII sPLA2 conf = human GIII-sPLA2 inhibition, confirmation; recombinant hGIII-sPLA2, BODIPY PC-A2 QFRET fluorescence; inhibition, % at 12.2 µM; 34% of 2,000 active; shares compounds with sPLA2-III inh;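 active = mean inhibition across triplicates above the hit cutoff set in the earlier primary screen, cut at about 19% in these data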;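 also: 0% = enzyme with DMSO and 100% = DMSO wells lacking enzyme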
BODIPY interf = optically interferes with 535nm fluorescence in sPLA2 counter-screen. 8.5% of 2,000 active. BODIPY FL product fluorescence interference, QFRET. inhibition, % at 12.2 µM. shares compounds with sPLA2-III inh;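 active = average inhibition above the solvent-only control mean plus 3 SD, cut at about 6% in these data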;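 also: 0% = DMSO with substrate plus product and 100% = DMSO with substrate alone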
535nm interf DR = counter-screen for HGIII-sPLA2 inhibitors: 535nm fluorescence interference, dose response. shares compounds with sPLA2-III inh. BODIPY FL product fluorescence interference, cell-free. IC50, µM. 240 tested, under 10 active;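 active = IC50 at or below 10 µM; inactive = IC50 above 10 µM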
Starred values were filed as active, the others as inactive; i = inactive; / = no result given.

SMILES | DAGLB inhibitor | Tb MetRS inh | PLC-gamma1 inh | PLCb3 inh | sPLA2-III inh | hGIII sPLA2 conf | BODIPY interf | others
O=C(/C=C/c1cccs1)NC(=S)NNC(=O)c1ccccc1O | 14.5 | -0.3 | -2.9 | 1.3 | 42.2* | 32.2* | 2.8 | 535nm interf DR=>122
O=C(NC(=S)NNC(=O)c1ccccc1O)c1ccco1 | 4.5 | 0.3 | 1.0 | -5.8 | 27.6* | 19.0 | -4.7
Cc1ccc(C(=O)NC(=S)Nc2c(C)ccc3nsnc23)cc1 | -0.9 | -0.8 | -14.8 | -23.8 | 23.4* | 12.8 | -6.7
COc1ccc2cc3cc(C(=O)Nc4ccc(F)cc4)sc3nc2c1 | / | / | -17.7 | -36.9 | 9.7 | / | /
CC1(C(=O)Nc2cccc(NS(C)(=O)=O)c2)Cc2c(-c3cccc(C(N)=O)c3)ccnc2O1 (stereo not given) | / | -0.1 | 4.8 | 5.8 | -0.7 | / | /
S=C(NCCCN1CCOCC1)Nc1cccc(Cl)c1 | -2.7 | 0.8 | 5.6 | 2.6 | 2.8 | / | /
CCOc1ccc(N2C(=O)CC(SCc3nc4ccccc4[nH]3)C2=O)cc1 (stereo not given) | 1.8 | 1.6 | -16.1 | -17.0 | -9.7 | / | /
CCCCNC(=S)NNC(=O)c1ccc(Br)o1 | -2.4 | -0.6 | -0.3 | 7.5 | 30.3* | 31.0* | 2.9 | 535nm interf DR=>122
O=C1COc2ccc(-c3csc(=Nc4ccc(OC(F)F)cc4)n3CC3CCCO3)cc2N1 (stereo not given) | 0.0 | 0.0 | 7.8 | 6.0 | 4.8 | / | /
CCOc1ccc(-n2c(SCC(=O)c3ccc4ccccc4c3)nnc2-c2ccc(OC)cc2)cc1 | / | / | 1.1 | 1.4 | 6.8 | / | /
CNc1nc(-c2ccccc2)nc(-c2ccccc2)c1C#N | -0.7 | 0.2 | 3.4 | 0.5 | 19.6* | -3.7 | -5.1
CN(CC(=O)Nc1ccc(Cl)c(C(F)(F)F)c1)C(=O)c1ccc(N2CCOCC2)c([N+](=O)[O-])c1 | 9.3 | 0.0 | 5.6 | 1.6 | -7.8 | / | /
Cn1ccc2c(-c3ccccc3F)cc3c(c21)C1CCC3C1 (stereo not given) | / | -1.0 | -1.5 | -8.2 | 8.3 | / | /
CC12CC3CC(C1)CC(C(=O)NNC(=O)c1ccncc1)(C3)C2 | -1.0 | -0.2 | -1.2 | 1.1 | -2.4 | / | /
O=C(NCc1ccncc1)C1COc2ccccc2O1 (stereo not given) | -0.2 | -1.0 | 0.8 | -0.9 | -7.4 | / | /
CCOc1cc(N2CCOCC2)c(OCC)cc1NC(=O)c1ccc(OCc2c(C)noc2C)c(OC)c1 | 2.2 | 0.0 | 1.6 | -1.2 | 20.4* | 4.0 | -29.6
CCOC(=O)c1cc(N)cc([N+](=O)[O-])c1 | 2.6 | 0.8 | 4.1 | 1.3 | 23.4* | 2.5 | -3.6
CN1C(=O)C(=C2CCCCCC2)SC1=S | -3.3 | 0.2 | 1.4 | 5.2 | 1.5 | / | /
CCOC(=O)C1C(c2ccc(C)o2)NC(=O)NC1(O)C(F)(F)F (stereo not given) | -0.1 | -0.5 | -2.2 | -10.0 | 19.6* | 0.4 | -4.2
COC(=O)[C@]12C[C@H](CC(=O)NCc3cccs3)C(=O)N(CCC3=CCCCC3)C1=C[C@H](COCc1ccccc1)O[C@@H]2C | / | / | -1.8 | -1.1 | -9.8 | / | /
Cc1ccc(NC(=O)/C=C\C(=O)O)c([N+](=O)[O-])c1 | 1.9 | -0.1 | 4.2 | -3.2 | 20.9* | 0.8 | -5.6
CC(C)(C)c1ccc(NC(=O)C2=CC=CN3CCS(=O)(=O)N=C23)cc1 | -0.5 | -0.2 | -6.7 | -11.2 | 11.2 | / | /
NC(N)=NC(=S)Nc1ccc(Cl)cc1 | 0.1 | 0.1 | 3.7 | -5.2 | 21.5* | 17.9 | -3.6
CCOc1ccc(/C=N/NC(=O)C(=O)NCc2ccco2)cc1 | 0.6 | -0.3 | 2.8 | -0.8 | 19.8* | -5.7 | -3.0
CNc1nc(-c2ccccc2)nc(-c2ccc(OC)cc2)c1C#N | -4.0 | 0.4 | 0.0 | 1.6 | -0.5 | / | /
SMILES | DAGLB inhibitor | Tb MetRS inh | PLC-gamma1 inh | PLCb3 inh | sPLA2-III inh | hGIII sPLA2 conf | BODIPY interf | others
CCOc1ccccc1Nc1cc2n(c(=O)n1)CCc1cc(OC)c(OC)cc1-2 | 1.4 | 0.5 | -29.7 | -48.8 | 82.0* | 4.9 | -15.9
O=C(NNC(=S)NC(=O)C12CC3CC(CC(C3)C1)C2)c1ccncc1 | 2.1 | -0.6 | 1.7 | 1.6 | 23.9* | 31.0* | -18.1 | 535nm interf DR=>122
CCCCn1c(-c2nn(C)c(C)c2Cl)n[nH]c1=S | -1.8 | -0.8 | 1.3 | 0.3 | 19.8* | 24.0* | -3.7
CCCCCN1CCCCC(NC(=O)c2ccccc2OC)C1=O (stereo not given) | / | / | 0.1 | -0.5 | -1.3 | / | /
CCN(CC)C(=O)CC[C@H]1CC[C@]2(CCCN(Cc3ccncc3)C2)O1 | / | / | -1.9 | 1.0 | 2.3 | / | /
Cc1ccccc1S(=O)(=O)N1CCCc2nc(-c3ccc(F)cc3)ccc21 | / | / | 0.8 | -1.5 | 1.9 | / | /
CC1CCCN(c2cccc3c2S(=O)(=O)N([C@H](C)c2ccccc2)C[C@@H](COCc2ccccc2)O3)C1 (stereo not given in full) | / | / | 0.8 | 3.6 | -0.4 | / | /
CCOn1c(-n2nc(C)cc2C)nc2ccccc2c1=O | -3.5 | -0.6 | 1.4 | 4.6 | 0.0 | / | /
COC(=O)C[C@H]1CC[C@@H]2[C@@H](COc3ccc(NC(=O)Nc4cccc(C)c4)cc3C(=O)N2C)O1 | / | / | -0.2 | 3.0 | -10.2 | / | /
CC(=O)c1cccc(NC(=O)CSc2nnc(C(C)N(C)C)n2-c2ccc(F)cc2)c1 (stereo not given) | 2.9 | 0.8 | -1.4 | -7.3 | 7.4 | / | /
Cn1c(COc2ccccc2)nnc1SCc1nc2ccccc2[nH]1 | 1.8 | 0.9 | -12.7 | -15.7 | -7.5 | / | /
NC(=O)c1ccc(-c2ccc(N3C(c4ccsc4)=Cc4ccc(F)cc4C3CC(=O)c3ccco3)cc2)cc1 (stereo not given) | / | -0.6 | -109.8 | -147.3 | 25.6* | 14.2 | 4.2
COCC(=O)N1CCC(C(=O)NC2CCCc3ccccc32)CC1 (stereo not given) | / | / | 1.6 | 3.5 | 0.5 | / | /
CCn1c2ccccc2c2cc(NC(=O)COC(=O)c3cc(F)ccc3C)ccc21 | / | / | -0.9 | 3.8 | -3.2 | / | /
CN(C)c1ccc(N=Nc2ccccc2C(=O)OCC(=O)NC2CCCC2)cc1 | 33.1 | -1.6 | 5.4 | 1.4 | 20.2* | 24.0* | -10.8
COc1ccc(-c2ccc(C(=O)Nc3cccc(N(C)C)c3)c3occc23)c(C)c1 | / | -0.3 | -59.1 | -77.7 | 19.7* | 15.9 | 7.7*
O=C(Nc1ccccc1)c1cn(CCBr)cn1 | 0.5 | -0.1 | 7.7 | -8.2 | 19.8* | 5.5 | -6.4
CCCn1c(C(C)C)n[nH]c1=S | 1.0 | -0.6 | 2.3 | -4.8 | 25.6* | 8.7 | -4.3
COc1cccc(-c2cc3c(c4c2ccn4C)C2CCC3C2)c1 (stereo not given) | / | 0.0 | -26.1 | -42.5 | 19.3* | -5.2 | 1.6
C=CCNC(=S)NNC(=O)c1cccn(Cc2ccc(Cl)cc2Cl)c1=O | 3.4 | 1.5 | -13.1 | -18.0 | 26.0* | 22.0* | 0.9
COc1ccc(-n2cnc3c(N)nc(N)nc32)cc1 | -3.1 | -0.2 | -2.1 | -1.9 | 20.2* | -1.9 | -4.7
Nc1ccc(O)c2c(=O)cc(-c3ccccc3Cl)oc12 | 7.1 | -0.3 | 5.1 | 4.3 | 27.2* | 42.1* | -1.9
Oc1ccc(/C=N/Nc2nccnc2Cl)c(O)c1 | 0.8 | -1.5 | -8.7 | -12.9 | -37.9 | / | /

Source: PubChem (The Scripps Research Institute Molecular Screening Center)
